Assays:
[1] = target: Histone deacetylase; assay: Inhibition of human HDAC in HeLa cell nuclear extracts using KI-104 Fluor de Lys as substrate by fluorescence assay; format: protein assay
Outline: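 HDAC activity from partially purified HeLa nuclear extracts, using a fluorogenic acetylated histone peptide (Fluor de Lys) as substrate. Replicates n ≥ 2, mean values reported.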

[2] = test system: K562; assay: Antiproliferative activity against human K562 cells after 72 hrs by CellTiter-Glo luminescent cell viability assay; format: functional, cell-based; settings: K562, 72 h
Outline: (§1)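 Cells in exponential growth exposed to a range of inhibitor concentrations for 72 h. CellTiter-Glo reagent added, mixed 2 min to lyse cells, luminescence read 10 min later. IC50 derived from the concentration–response. Replicates n ≥ 2, mean shown.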

[3] = test system: A549; assay: Antiproliferative activity against human A549 cells after 72 hrs by CellTiter-Glo luminescent cell viability assay; format: functional, cell-based; settings: A549, 72 h; outline: as §1
[4] = test system: HCT-116; assay: Antiproliferative activity against human HCT116 cells after 72 hrs by CellTiter-Glo luminescent cell viability assay; format: functional, cell-based; settings: HCT-116, 72 h; outline: as §1
[5] = Oral bioavailability in mouse; format: ADME, organism-based; settings: in vivo
[6] = Clearance in mouse; format: ADME, organism-based; settings: in vivo

IC50 [1] [µM] | IC50 [2] [µM] | IC50 [3] [µM] | IC50 [4] [µM] | bioavailability [5] [%] | clearance [6] [mL/min/kg] | SMILES
0.288 | 0.806 | 1.04 | 0.266 |  |  | CN1CCC2(CC1)CC(=O)c1cc(/C=C/C(=O)NO)ccc1O2
0.932 | 4.11 | 5.94 | 3.1 |  |  | O=C(/C=C/c1ccc2c(c1)C(=O)C1(CCN(Cc3ccccc3)CC1)O2)NO
1.04 | 6.08 | 11.3 | 36 |  |  | CC(=O)N1CCC2(CC1)CC(=O)c1ccc(/C=C/C(=O)NO)cc1O2
1.41 | > 50 | 24.8 | 35.5 |  |  | O=C(/C=C/c1ccc2c(c1)OC1(CCNCC1)CC2=O)NO
2.99 | 2.61 | 20.2 | 11.8 |  |  | CCOC(=O)N1CCC2(CC1)Oc1ccc(/C=C/C(=O)NO)cc1C2=O
0.641 | 9.37 | 26.2 | 5.66 |  |  | CC(=O)N1CCC2(CC1)CC(=O)c1cc(/C=C/C(=O)NO)ccc1O2
> 50 | > 50 | > 50 | > 50 |  |  | CC(=O)N1CCC2(CC1)Oc1ccc(/C=C/C(=O)NO)cc1C2=O
1.19 | 3.27 | 4.7 | 3.51 |  |  | O=C(/C=C/c1ccc2c(c1)C=CC1(CCN(Cc3ccccc3)CC1)O2)NO
29 | > 50 | > 50 | > 50 |  |  | O=C(NO)c1ccc2c(c1)C(=O)CC1(CCN(C(=O)c3ccccc3)CC1)O2
0.316 | 1.65 | 5.52 | 2.2 |  |  | O=C(/C=C/c1ccc2c(c1)C(=O)CC1(CCN(C(=O)c3ccccc3)CC1)O2)NO
2.55 | 7.43 | 22.1 | 12.3 |  |  | O=C(/C=C/c1ccc2c(c1)C(=O)C1(CCN(C(=O)c3ccccc3)CC1)O2)NO
 |  |  |  | < 10 |  | O=C(CCCCCCC(=O)Nc1ccccc1)NO [VORINOSTAT]
0.538 | 0.397 | 1.07 | 0.337 |  |  | CN1CCC2(CC1)Oc1ccc(/C=C/C(=O)NO)cc1C2=O
5.15 | > 50 | > 50 | 32.8 |  |  | CC(=O)NC1CC2(CCN(Cc3ccccc3)CC2)Oc2ccc(/C=C/C(=O)NO)cc21 (stereo not given)
> 50 | > 50 | > 50 | > 50 |  |  | CN1CCC2(CC1)CC(=O)c1cc(C(=O)NO)ccc1O2
9.02 | 38.6 | ≥ 50 | 28.2 |  |  | O=C(/C=C/c1ccc2c(c1)CCC1(CCN(Cc3ccccc3)CC1)O2)NO
 |  |  |  | < 10 | 193 | O=C(/C=C/c1cccc(S(=O)(=O)Nc2ccccc2)c1)NO [BELINOSTAT]
0.082 | 5.77 | 2.72 | 1.59 |  |  | O=C(/C=C/c1ccc2c(c1)C(=O)CC1(CCNCC1)O2)NO
 |  |  |  | < 10 | 305 | Cc1[nH]c2ccccc2c1CCNCc1ccc(/C=C/C(=O)NO)cc1 [PANOBINOSTAT]
0.14 | 2.08 | 5.27 | 2.14 |  |  | CCOC(=O)N1CCC2(CC1)CC(=O)c1cc(/C=C/C(=O)NO)ccc1O2
5.84 | 4.5 | 3.76 | 5.72 |  |  | CN1CCC2(CC1)CC(=O)c1ccc(/C=C/C(=O)NO)cc1O2
24 | 16 | 22 | 15 |  |  | O=C(NO)c1ccc2c(c1)C(=O)CC1(CCN(Cc3ccccc3)CC1)O2
0.366 | 3.19 | 8.78 | 4.92 |  |  | O=C(/C=C/c1ccc2c(c1)OC1(CCN(C(=O)c3ccccc3)CC1)CC2=O)NO
> 50 | > 50 | > 50 | > 50 |  |  | CC(=O)N1CCC2(CC1)CC(=O)c1cc(C(=O)NO)ccc1O2
0.408 | 2.19 | 2.78 | 3.03 |  |  | CCOC(=O)N1CCC2(CC1)CC(=O)c1ccc(/C=C/C(=O)NO)cc1O2
1.21 | 2.95 | 5.25 | 2.33 |  |  | O=C(/C=C/c1ccc2c(c1)C(O)CC1(CCN(Cc3ccccc3)CC1)O2)NO (stereo not given)
0.221 | 1.69 | 1.09 | 0.832 |  |  | O=C(/C=C/c1ccc2c(c1)C(=O)C1(CCNCC1)O2)NO
2.173 | 8.94 | 12.2 | 8.41 |  |  | O=C(/C=C/c1ccc2c(c1)OC1(CCN(Cc3ccccc3)CC1)CC2=O)NO
